Assay results from ChEMBL document CHEMBL1133296, “Synthesis and 5-hydroxytryptamine (5-HT) activity of 2,3,4,4a-tetrahydro-1H-pyrazino[1,2-a]quinoxalin-5-(6H)ones and 2,3,4,4a,5,6-hexahydro-1H-pyrazino[1,2-a]quinoxalines” (Bioorg Med Chem Lett, 2000).

Molecular target: T1, 5-hydroxytryptamine receptor 2C (Homo sapiens, UniProt P28335)
T1 sequence (P28335 whole entry): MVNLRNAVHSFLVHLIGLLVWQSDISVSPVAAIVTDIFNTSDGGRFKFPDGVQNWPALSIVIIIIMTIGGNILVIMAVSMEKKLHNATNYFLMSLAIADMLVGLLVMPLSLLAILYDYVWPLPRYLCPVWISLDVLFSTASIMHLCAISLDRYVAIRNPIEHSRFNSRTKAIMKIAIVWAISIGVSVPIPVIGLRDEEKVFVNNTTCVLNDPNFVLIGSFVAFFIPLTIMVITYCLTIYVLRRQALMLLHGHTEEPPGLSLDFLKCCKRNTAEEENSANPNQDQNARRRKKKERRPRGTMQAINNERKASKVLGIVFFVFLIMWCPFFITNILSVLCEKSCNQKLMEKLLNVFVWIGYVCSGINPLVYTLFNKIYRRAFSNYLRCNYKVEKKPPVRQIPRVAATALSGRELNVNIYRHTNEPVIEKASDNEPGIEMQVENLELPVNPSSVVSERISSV
Test: Binding affinity using [125I]DOI as radioligand with membranes isolated from a CHO-k cell line expressing the human 5-hydroxytryptamine 2C receptor
Conditions: not given
Outline: (§1)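 Competition binding used human 5-HT2C CHO membranes. [125I]DOI labelled agonist sites and [3H]mesulergine labelled antagonist sites. IC50 came from nine-point concentration curves, each point in triplicate. Ki was calculated by Cheng-Prusoff: Ki = IC50/(1 + [radioligand]/Kd).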

Row | Structure (SMILES) | Ki [nM]
1 | O=C1Nc2cc(C(F)(F)F)c(Cl)cc2N2CCNCC12 (centres undefined) | 9
2 | O=C1Nc2ccc(Cl)c(Cl)c2N2CCNCC12 (centres undefined) | 1000
3 | O=C1Nc2cc(Cl)c(Cl)cc2N2CCNCC12 (centres undefined) | 4
4 | O=C(c1ccccc1)c1ccc2c(c1)NC(=O)C1CNCCN21 (centres undefined) | 2150
5 | O=C1Nc2cc(Cl)c(Cl)cc2N2CCNC[C@H]12 | 3
6 | Clc1cc2c(cc1Cl)N1CCNC[C@H]1CN2 | 8
7 | O=C1Nc2ccc(Cl)cc2N2CCNC[C@H]12 | 34
8 | FC(F)(F)c1cc2c(cc1Cl)N1CCNC[C@@H]1CN2 | 17
9 | Clc1cc2c(cc1Cl)N1CCNC[C@@H]1CN2 | 7

Molecular target: T1, 5-hydroxytryptamine receptor 2C
Test: Binding affinity using [3H]mesulergine as radioligand with receptor membranes isolated from a CHO-k cell line expressing the human 5-hydroxytryptamine 2C receptor
Conditions: not given
Outline: as §1

Row | Structure (SMILES) | Ki [nM]
10 | O=C1Nc2cc(C(F)(F)F)c(Cl)cc2N2CCNC[C@@H]12 | 3600
11 | O=C1Nc2cc(C(F)(F)F)c(Cl)cc2N2CCNCC12 (centres undefined) | 84
12 | Clc1cc2c(cc1Cl)N1CCNCC1CN2 (centres undefined) | 18
13 | O=C1Nc2ccc(Cl)c(Cl)c2N2CCNCC12 (centres undefined) | 1700
14 | O=C1Nc2cc(Cl)c(Cl)cc2N2CCNCC12 (centres undefined) | 58
15 | O=C(c1ccccc1)c1ccc2c(c1)NC(=O)C1CNCCN21 (centres undefined) | 9200
16 | O=C1Nc2cc(Cl)c(Cl)cc2N2CCNC[C@H]12 | 32
17 | Clc1cc2c(cc1Cl)N1CCNC[C@H]1CN2 | 61
18 | O=C1Nc2ccc(Cl)cc2N2CCNC[C@H]12 | 238
19 | FC(F)(F)c1cc2c(cc1Cl)N1CCNC[C@@H]1CN2 | 92
20 | O=C1Nc2c(Cl)cc(Cl)cc2N2CCNCC12 (centres undefined) | 368
21 | O=C1Nc2cc(C(F)(F)F)c(Cl)cc2N2CCNC[C@H]12 | 160
22 | O=C1Nc2cc(Cl)c(Cl)cc2N2CCNC[C@@H]12 | 285
23 | Clc1cc2c(cc1Cl)N1CCNC[C@@H]1CN2 | 88
24 | O=C1Nc2cc(F)c(F)cc2N2CCNCC12 (centres undefined) | 1800

Molecular target: T2, 5-hydroxytryptamine receptor 2C (Homo sapiens) (UniProt P28335)
T2 sequence (whole entry): T1 sequence (P28335 whole entry)
Test: Inhibitory activity using [3H]mesulergine as radioligand with receptor membranes isolated from a CHO-k cell line expressing the human 5-hydroxytryptamine 2C receptor at a concentration of 1 uM
Assay type: cell-free
Conditions: not given

Row | Structure (SMILES) | inhibition [%]
25 | O=C1Nc2cc(NC(=O)C(F)(F)F)ccc2N2CCNCC12 (centres undefined) | 21
26 | O=C1Nc2cc(Cl)ccc2N2CCNCC12 (centres undefined) | 33
27 | O=C1Nc2ccccc2N2CCNC[C@H]12 | 47
28 | Cc1ccc2c(c1)N1CCNCC1C(=O)N2 (centres undefined) | 0
29 | CN1C(=O)C2CNCCN2c2ccccc21 (centres undefined) | 9
30 | c1ccc2c(c1)NCC1CNCCN21 (centres undefined) | 22
31 | O=C1Nc2ccccc2N2CCNCC12 (centres undefined) | 25
32 | O=C1Nc2ccc(F)cc2N2CCNCC12 (centres undefined) | 26
33 | O=C1Nc2ccc(Cl)cc2N2CCNCC12 (centres undefined) | 67
34 | Nc1ccc2c(c1)NC(=O)C1CNCCN21 (centres undefined) | 0
35 | O=C1Nc2ccccc2N2CCNC[C@@H]12 | 10
36 | O=C1Nc2c(Cl)cccc2N2CCNCC12 (centres undefined) | 15
37 | O=C1Nc2cc(F)ccc2N2CCNCC12 (centres undefined) | 7
38 | NC(=O)c1ccc2c(c1)NC(=O)C1CNCCN21 (centres undefined) | 5
39 | COC(=O)c1ccc2c(c1)NC(=O)C1CNCCN21 (centres undefined) | 1
40 | CCCCN(CCCC)c1ccc2c(c1)NC(=O)C1CNCCN21 (centres undefined) | 7
41 | O=C1Nc2cc(C(F)(F)F)ccc2N2CCNCC12 (centres undefined) | 46
42 | O=C1Nc2c(F)cccc2N2CCNCC12 (centres undefined) | 48
43 | COc1ccc2c(c1)N1CCNCC1C(=O)N2 (centres undefined) | 36
44 | O=C1Nc2ccc(O)cc2N2CCNCC12 (centres undefined) | 24
45 | O=C1Nc2cccc(Cl)c2N2CCNCC12 (centres undefined) | 8

Molecular target: T1, 5-hydroxytryptamine receptor 2C
Test: Agonistic activity for 5-HT2c (5-HT2C) by measuring [3H]inositol monophosphate fromation in CHO cells in which the human 5-HT2C receptor subtype was stably expressed
Assay type: functional, cell-based
Conditions: not given
Outline: (§2)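 CHO cells stably expressing human 5-HT2C were labelled overnight with myo-[3H]inositol, washed, and preincubated 30 min in medium containing LiCl. Agonist was then added at 10^-10 to 10^-5 M for 30 min. [3H]IP was counted by liquid scintillation and expressed as % of the maximal 5-HT response. EC50 came from six-point curves in duplicate, fitted by a three-parameter logistic; Emax is relative to maximal 5-HT.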

Row | Structure (SMILES) | EC50 [nM]
46 | O=C1Nc2cc(C(F)(F)F)c(Cl)cc2N2CCNCC12 (centres undefined) | 136
47 | Clc1cc2c(cc1Cl)N1CCNCC1CN2 (centres undefined) | 7.6
48 | Clc1cc2c(cc1Cl)N1CCNC[C@H]1CN2 | 45
49 | O=C1Nc2ccc(Cl)cc2N2CCNC[C@H]12 | 86
50 | FC(F)(F)c1cc2c(cc1Cl)N1CCNC[C@@H]1CN2 | 19
51 | Clc1cc2c(cc1Cl)N1CCNC[C@@H]1CN2 | 49

Tested on: Rattus norvegicus
Test: Concentration required to decrease food intake in Sprague-Dawley rats when compound administered intraperitoneally
Assay type: functional
Conditions: ip
Outline: (§3)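 Male Sprague-Dawley rats were fasted 24 h, then given vehicle or test dose, ip or po. Powdered chow was returned and 2 h food intake was recorded. Each animal was fasted twice weekly (Monday, Thursday) and tested the following day. Groups were compared by one-way ANOVA with post hoc t-tests, and ED50 was calculated.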

Row | Structure (SMILES) | ED50 [mg/kg]
52 | O=C1Nc2cc(Cl)c(Cl)cc2N2CCNC[C@H]12 | 2

Tested on: Rattus norvegicus
Test: Concentration required to decrease food intake in Sprague-Dawley rats when compound administered orally
Assay type: functional
Conditions: po
Outline: as §3

Row | Structure (SMILES) | ED50 [mg/kg]
53 | O=C1Nc2cc(Cl)c(Cl)cc2N2CCNC[C@H]12 | 10

Tested on: not listed separately
Test: Emax values indicate relative efficacy compared to a maximally effective 5-HT2c (5-HT) concentration.
Assay type: functional
Conditions: not given
Outline: as §2

Row | Structure (SMILES) | Emax [%]
54 | O=C1Nc2cc(C(F)(F)F)c(Cl)cc2N2CCNC[C@@H]12 | 85
55 | O=C1Nc2cc(C(F)(F)F)c(Cl)cc2N2CCNCC12 (centres undefined) | 108
56 | Clc1cc2c(cc1Cl)N1CCNCC1CN2 (centres undefined) | 96
57 | O=C1Nc2cc(Cl)c(Cl)cc2N2CCNCC12 (centres undefined) | 110
58 | O=C1Nc2cc(Cl)c(Cl)cc2N2CCNC[C@H]12 | 112
59 | Clc1cc2c(cc1Cl)N1CCNC[C@H]1CN2 | 82
60 | O=C1Nc2ccc(Cl)cc2N2CCNC[C@H]12 | 95
61 | FC(F)(F)c1cc2c(cc1Cl)N1CCNC[C@@H]1CN2 | 76
62 | O=C1Nc2cc(C(F)(F)F)c(Cl)cc2N2CCNC[C@H]12 | 97
63 | O=C1Nc2cc(Cl)c(Cl)cc2N2CCNC[C@@H]12 | 88
64 | Clc1cc2c(cc1Cl)N1CCNC[C@@H]1CN2 | 107
